ASAP1 GAP inh: inhibitors of human ASAP1 ArfGAP activity, primary screen, biochemical, fluorescence polarization; Arf-GAP with SH3 domain, ANK repeat and PH domain-containing protein 1 (Homo sapiens), …; ASAP1-stimulated ARF1 GTP hydrolysis, GDP FP detection; inhibition, % at 16.5 µM; 360,000 compounds, 0.19% hits; AID 624377, 2012; in the data active = inhibition above about 25%
Target sequence (Q9ULH1 325-724 limits assumed): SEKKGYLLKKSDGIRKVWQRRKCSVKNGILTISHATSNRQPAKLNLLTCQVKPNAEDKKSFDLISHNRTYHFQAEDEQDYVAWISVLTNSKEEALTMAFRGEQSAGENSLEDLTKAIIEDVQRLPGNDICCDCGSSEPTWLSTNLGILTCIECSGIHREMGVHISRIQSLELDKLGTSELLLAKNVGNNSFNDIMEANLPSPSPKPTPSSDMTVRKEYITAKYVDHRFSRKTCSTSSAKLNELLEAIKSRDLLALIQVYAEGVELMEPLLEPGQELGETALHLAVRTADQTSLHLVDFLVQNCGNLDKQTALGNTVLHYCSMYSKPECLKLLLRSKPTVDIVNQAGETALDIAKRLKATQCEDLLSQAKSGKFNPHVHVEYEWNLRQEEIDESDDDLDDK
MsrA inhibitor: bovine MsrA enzyme inhibitors, primary screen, biochemical, absorbance, HTS; Methionine sulfoxide reductase A (Bos taurus); purified bovine MsrA, absorbance read-out; inhibition, % at 15.5 µM; 360,000 compounds, 0.75% hits; AID 651718, 2012
ARFGAP1 inh: inhibitors of rat ARFGAP1 GAP activity, primary screen, biochemical, fluorescence polarization, GDP tracer; inhibition, % at 16.5 µM; Arfgap1-stimulated ARF1 GTP hydrolysis, GDP FP detection; 360,000 compounds, 0.26% hits; AID 651572, 2012;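 active = inhibition above a per-plate limit, mean inhibition of low control wells plus 3 SD, cut at about 25% in these data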
Target sequence (Q62848 1-136 limits assumed): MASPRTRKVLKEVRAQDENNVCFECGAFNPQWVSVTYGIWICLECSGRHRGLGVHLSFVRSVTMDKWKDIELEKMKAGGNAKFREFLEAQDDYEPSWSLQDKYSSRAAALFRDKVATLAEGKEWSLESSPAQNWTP
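Material: truncated rat Arfgap1 GAP domain; Incubation: compound-enzyme preincubation 20 min, reaction 120 min, detection 60 min, 25 °C; Read-out: percent inhibition of Arfgap1-stimulated GTP hydrolysis; Technique: FP, GDP Alexa 633 tracer displaced from anti-GDP antibody, 620/688 nm; Controls: No-Arfgap1 wells (100%) versus DMSO full-reaction wells (0%); Replication: single well per compound.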
bovine MsrA act: bovine MsrA enzyme activators, primary screen, biochemical, absorbance, HTS | Methionine sulfoxide reductase A (Bos taurus) | purified bovine MsrA, absorbance read-out | activation, % at 10.6 µM | 360,000 compounds, 0.3% hits; in the data active = activation above about 7.5%
MsrA conf: bovine MsrA inhibitors, retest, confirmation, biochemical, absorbance, HTS; shares compounds with MsrA inhibitor; purified bovine MsrA, absorbance read-out; inhibition, % at 15.5 µM; 2,300 compounds, 41% hits; AID 651822, 2012;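 also: coupled to thioredoxin reductase with NADPH and selenocystamine and DMSO as substrate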
Hits are given with their value; – = inactive; · = no result shown. This is a sample that favours compounds with a hit; in the whole collection about 1.4% have one here. Rule as the data show it, unless noted: active = inhibition above about 4.5%; inactive = the rest.

SMILES	ASAP1 GAP inh	MsrA inhibitor	ARFGAP1 inh	bovine MsrA act	MsrA conf
CC(=O)Nc1ccc(NC2=C/C(=N/S(=O)(=O)c3cccs3)c3ccccc3C2=O)cc1	–	47	–	–	44
CC1(C)Cc2c(sc(NC(=O)c3ccco3)c2C(=O)O)CO1	–	4.7	–	–	–
COC(=O)C1=C(C)NC(=S)N(C(C)=O)C1c1ccc(OC)c(OC)c1 (configuration not stated)	–	4.7	–	–	–
COc1cc2nn(-c3ccccc3N)nc2cc1OC	–	4.8	–	–	–
COc1ccccc1OCCC(=O)OCC(=O)c1[nH]c(C)c(C(C)=O)c1C	–	–	–	–	·
O=C(O)c1ccc(Nc2nc(-c3ccccc3)nc3ccccc23)cc1	–	6.0	–	–	–
CS(=O)(=O)c1ccc2nc(NC(=O)c3ccc(=O)[nH]c3)sc2c1	–	6.3	–	–	6.0
Cc1nnc(NC(=O)CSc2ccccc2N)s1	–	–	–	–	·
CCc1ccc(-n2c(O)cnc2Nc2nc(C)cc(C)n2)cc1	–	9.5	–	–	7.0
COc1ccc(C(C)NC(=O)c2ccc([N+](=O)[O-])cc2)cc1OC (configuration not stated)	–	–	–	–	·
C/C(=N/NC(=O)c1ccc(C)s1)c1cccc(NC(=O)COc2ccc(Cl)cc2Cl)c1	–	–	–	–	·
NS(=O)(=O)c1ccc(-c2ccc(C=O)o2)cc1	–	4.7	–	–	–
CC(C)[C@@H]1Cc2[nH]n(C)c(=O)c2[C@H](c2ccc(F)cc2)O1	–	–	–	–	·
COC(=O)C(CCSC)NC(=O)c1cc2c(n(-c3ccc(C)cc3)c1=O)CCCC2=O (configuration not stated)	–	5.5	–	–	–
COc1ccc(C=CC(=O)c2ccc([N+](=O)[O-])cc2)cc1	–	–	–	–	·
COc1ccc(/C=N/NC(=O)c2ccc(NC(=O)c3cccc([N+](=O)[O-])c3)cc2)c(OC)c1	–	–	–	–	·
CC(=O)N1c2ccccc2NC2=C(C(=O)CCC2)C1c1ccc(F)cc1 (configuration not stated)	–	–	–	–	·
COc1ccc(C(=O)/C=C/c2ccc(O)cc2)cc1	–	5.0	–	–	–
Cc1ccccc1/C=N/n1c(C2CCCCC2)n[nH]c1=S	–	14	–	–	12
O=C(O)c1ccc(S(=O)(=O)/N=C2\C=C(Nc3ccccc3F)C(=O)c3ccccc32)cc1	–	46	–	–	47
O=C(O)CCC(=O)N1c2ccccc2NC2=C(C(=O)CC(c3ccc(F)cc3)C2)C1c1ccc([N+](=O)[O-])o1 (configuration not stated)	–	7.0	–	–	4.6
NC(=O)c1ccc(NC(=O)CSc2nnc(C3CCCCC3)n2N)cc1	–	–	–	–	·
O=C(CNC(=O)c1ccccn1)N/N=C/c1ccc2c(c1)OCO2	–	–	–	–	·
CC[C@@]1(O)C(=O)OCc2c1cc1n(c2=O)Cc2cc3c(N)cccc3nc2-1	–	–	–	–	·
COc1ccc(C(=O)N/N=C/c2sc(=O)n(Cc3cccc(C(=O)O)c3)c2Cl)cc1	–	9.0	–	–	5.6
SMILES	ASAP1 GAP inh	MsrA inhibitor	ARFGAP1 inh	bovine MsrA act	MsrA conf
COc1ccccc1/C=C/C=N/NC(=O)c1cnccn1	–	7.1	–	–	5.4
CNC1=C(N(C(C)=O)c2ccc(Br)cc2)C(=O)c2ccccc2C1=O	–	36	–	–	5.5
O=C(O)c1cccc(Cn2c(Cl)c(/C=N/NC(=O)c3ccccc3O)sc2=O)c1	–	5.0	–	–	–
COc1ccc(OC)c(S(=O)(=O)N2CCCC(C(=O)N3CCCCCC3)C2)c1 (configuration not stated)	–	–	–	–	·
Cc1ccc(C(=O)N/N=C/c2ccc3c(c2)OCO3)o1	–	5.8	–	–	5.7
CCCCC1SC(N)=NC1=O (configuration not stated)	–	–	–	–	·
O=C(NCC1CCCO1)C(=O)N/N=C/c1ccc(O)c(Cl)c1 (configuration not stated)	–	5.3	–	–	–
Cc1ccc(C)c(CSC2=NCCN2S(=O)(=O)c2ccccc2)c1	–	–	–	–	·
O=C(c1ccc2c(c1)OCO2)N1CCN(c2ccc(Cl)cc2)CC1	–	–	–	–	·
Cc1ccc(C(=O)NCC(=O)NCC(=O)OCC(=O)c2ccc(F)cc2)cc1	–	51.6	–	–	–
O=C(OCC(=O)N1CCN(C(=O)c2ccco2)CC1)c1ccccc1NCCO	–	4.7	–	–	–
CC(=O)Nc1cccc(C(=O)N/N=C/c2ccc(C)o2)c1	–	–	–	–	·
OCc1ccc2c(c1)c(-c1ccc3c(c1)OCCO3)c(-c1ccccc1)n2-c1ccccc1	–	–	–	–	·
CSc1ccc(/C=C/C(=O)OCC(=O)N2CCN(S(=O)(=O)c3ccc(C)cc3C)CC2)cc1	–	–	–	–	·
CNc1cncc(-c2ccc(OCCCN(C)C)nc2)n1	–	–	–	–	·
Cc1ccc2c(c1)C(O)(CC(=O)/C=C/C=C/c1ccccc1)C(=O)N2 (configuration not stated)	–	6.3	–	–	–
O=C(Nc1nc2cc3c(cc2s1)OCO3)C1=COCCO1	–	5.2	–	–	–
CSc1ccc(OC2(C)CCN(Cc3ccc(OC(F)(F)F)cc3)C2)cc1 (configuration not stated)	–	–	–	–	·
CCC(C)Oc1ccc(/C=C/c2[nH]c(=O)[nH]c(=O)c2[N+](=O)[O-])cc1OC (configuration not stated)	–	7.6	–	–	4.6
CCCn1c(SCC(=O)NC2CCCC2)nnc1-c1cccnc1	–	–	–	–	·
CC1(C(=O)NC(=S)NNC(=O)c2ccncc2)CCCCC1	–	–	–	–	·
COC(=O)Nc1nnc(/C=C/c2ccccc2)s1	–	–	–	–	·
O=C(/C=C/c1ccco1)NC(=S)Nc1ccccc1	–	–	–	–	·
CCCS(=O)(=O)NC(=O)C1(C)CCN(C(=O)c2cccc(C)c2C)C1 (configuration not stated)	–	–	–	–	·
Cc1cccn2c(=O)nc(SCC(=O)N3CC(C)OC(C)C3)nc12 (configuration not stated)	–	5.5	–	–	–
SMILES	ASAP1 GAP inh	MsrA inhibitor	ARFGAP1 inh	bovine MsrA act	MsrA conf
Cc1ccc(NC(=O)Cn2cnc(C(=O)Nc3ccc(C)c(C)c3)n2)cc1C	–	–	–	–	·
CCc1ccc(S(=O)(=O)/N=C2\C=C(NS(=O)(=O)c3ccccc3)C(=O)c3ccccc32)cc1	–	–	–	–	·
C=CCOc1ccc(C(=O)CC)cc1OC	–	–	–	–	·
CN[C@H]1C[C@H]2c3[nH]c4c(-c5ccc6c(c5)OCO6)cccc4c3CCN2C(=O)[C@H]1[C@H](C)O	–	–	–	·	·
CC1(C)CC(N2CCCC2)=CC(=[N+]2CCCCC2)C1	–	5.7	–	–	–
CCCC1S/C(=N/N=C/c2ccco2)NC1=O (configuration not stated)	–	4.7	–	–	6.6

Screening results as filed in PubChem.
